Assay results pooled from the literature.
Protocols differ between the studies behind these lines.
Cell line: Calu-3
Observed: cell growth or viability

SMILES	test	setting	CC50
O=C(Nc1ccc2c(c1)OCO2)c1nnc(C(=O)N2CCCC(C(=O)NCc3ccccc3)C2)s1 (centres unmarked)	MTT	48 h	151 µM
COc1cc(Nc2ccnc3ccc(Br)cc23)cc(OC)c1OC	resazurin	–	> 60 µM
CN(C)C(=O)COC(=O)Cc1ccc(OC(=O)c2ccc(NC(=N)N)cc2)cc1	ATP luminescence	–	> 200 µM
CCOC(=O)c1c(NCc2ccc(SC)cc2)c2cccc(C)c2[nH]c1=O	MTS	48 h	> 100 µM
O=C1Nc2cc(C(F)(F)F)ccc2Oc2ccsc21	MTT	72 h	> 100 µM
CCC(CC)COC(=O)[C@H](C)N[P@](=O)(OC[C@H]1O[C@@](C#N)(c2ccc3c(N)ncnn23)[C@H](O)[C@@H]1O)Oc1ccccc1	MTT	48 h	≥ 250 µM
O=C(NCc1ccc(F)cc1)c1cccc(Nc2ccc(-c3ccccc3)nn2)c1	MTS	48 h	> 100 µM
COc1cc2ncnc(Nc3ccc(F)c(Cl)c3)c2cc1OCCCN1CCOCC1	resazurin	–	> 60 µM
CN1C(=O)c2ccccc2[S+]([O-])c2cc([N+](=O)[O-])ccc2S1(=O)=O (centres unmarked)	MTT	72 h	> 100 µM
CC(C)[C@H](NC(=O)c1ccccc1NC(=O)c1ccccc1)C(=O)N[C@H](CO)C(C)C	MTT	48 h	> 250 µM
CCS(=O)(=O)N1CC(CC#N)(n2cc(-c3ncnc4[nH]ccc34)cn2)C1	resazurin	–	> 60 µM
